Data: ChEMBL document CHEMBL3232930, “One-pot, four-component synthesis of novel cytotoxic agents 1-(5-aryl-1,3,4-oxadiazol-2-yl)-1-(1H-pyrrol-2-yl)methanamines” (Eur J Med Chem, 2014)

Key:
[1] = test system: A549; assay: Cytotoxicity against human A549 cells assessed as reduction in cell viability after 24 hrs by MTT assay; type: functional, cell-based; conditions: A549, 24 h
Outline: (§1)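 15,000 exponential-phase cells per well were seeded and incubated 24 h, then exposed to a range of test concentrations. Medium alone served as the negative control and doxorubicin as the positive control. MTT (5 mg/mL stock) was added for a further 4 h, and the formazan was dissolved in DMSO. Percent inhibition versus control was calculated, and IC50 was taken from the dose–inhibition curve. Each experiment was run three times.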

[2] = test system: HT-29; assay: Cytotoxicity against human HT-29 cells assessed as reduction in cell viability after 24 hrs by MTT assay; type: functional, cell-based; conditions: HT-29, 24 h; outline: as §1
[3] = Cytotoxicity against human HT1080 cells assessed as reduction in cell viability after 24 hrs by MTT assay; type: functional, cell-based; conditions: HT-1080, 24 h; outline: as §1
[4] = test system: MCF7; assay: Cytotoxicity against human MCF7 cells assessed as reduction in cell viability after 24 hrs by MTT assay; type: functional, cell-based; conditions: MCF7, 24 h; outline: as §1
[5] = test system: MCF7; assay: Ratio of doxorubicin IC50 to compound IC50 for human MCF7 cells assessed as reduction in cell viability after 24 hrs by MTT assay; type: functional

SMILES	IC50 [1] [µM]	IC50 [2] [µM]	IC50 [3] [µM]	IC50 [4] [µM]	Ratio IC50 [5]
c1ccc(CNC(c2ccc[nH]2)c2nnc(-c3ccccc3)o2)cc1 (stereo not drawn)	187	198	231	216	
Clc1cccc(-c2nnc(C(NCc3ccccc3)c3ccc[nH]3)o2)c1 (stereo not drawn)	62.2	48.3	41.1	56.7	
Clc1ccc(-c2nnc(C(NCc3ccccc3)c3ccc[nH]3)o2)cc1 (stereo not drawn)	73.8	54.5	41	46.2	
Clc1ccc(-c2nnc(C(NCc3ccccc3)c3ccc[nH]3)o2)cc1Cl (stereo not drawn)	25.5	41.7	15.2	13.9	
Fc1cc(-c2nnc(C(NCc3ccccc3)c3ccc[nH]3)o2)c(Cl)cc1Cl (stereo not drawn)	27.5	20	25.6	21.7	
Brc1ccc(-c2nnc(C(NCc3ccccc3)c3ccc[nH]3)o2)cc1 (stereo not drawn)	87.2	58.3	70.6	96.6	
Cc1ccc(-c2nnc(C(NCc3ccccc3)c3ccc[nH]3)o2)cc1 (stereo not drawn)	744	249	909	1120	
Cc1cccc(-c2nnc(C(NCc3ccccc3)c3ccc[nH]3)o2)c1 (stereo not drawn)	430	202	311	480	
COc1ccc(-c2nnc(C(NCc3ccccc3)c3ccc[nH]3)o2)cc1 (stereo not drawn)	326	344	170	460	
COc1ccc(-c2nnc(C(NCc3ccccc3)c3ccc[nH]3)o2)c(OC)c1 (stereo not drawn)	296	392	418	471	
COc1ccccc1CNC(c1ccc[nH]1)c1nnc(-c2ccccc2)o1 (stereo not drawn)	362	392	278	441	
COc1ccc(CNC(c2ccc[nH]2)c2nnc(-c3ccccc3)o2)cc1 (stereo not drawn)	278	286	175	142	
COc1ccc(CNC(c2ccc[nH]2)c2nnc(-c3cccc(Cl)c3)o2)cc1 (stereo not drawn)	77.5	95.6	84.6	41.7	
Cc1ccc(CNC(c2ccc[nH]2)c2nnc(-c3ccc(Br)cc3)o2)cc1 (stereo not drawn)	53.9	49.5	51.9	4.3	4
COc1ccc(-c2nnc(C(NCc3ccc(F)cc3)c3ccc[nH]3)o2)cc1 (stereo not drawn)	52.8	39.4	14.7	28.9	
Clc1cccc(-c2nnc(C(NCc3ccc(Cl)c(Cl)c3)c3ccc[nH]3)o2)c1 (stereo not drawn)	13.3	18	25.1	19	
Clc1ccc(CNC(c2ccc[nH]2)c2nnc(-c3ccc(Br)cc3)o2)cc1Cl (stereo not drawn)	17.3	20	45.3	31	
COc1cccc2c1C(=O)c1c(O)c3c(c(O)c1C2=O)C[C@@](O)(C(=O)CO)C[C@@H]3O[C@H]1C[C@H](N)[C@H](O)[C@H](C)O1 [DOXORUBICIN]	13.6	16	15.4	16.9	
